# From PubChem
# A selection: hits, their analogues and other compounds. The true share with any hit is near 1.7%.
# M5 PAM: CHRM5 positive allosteric modulation; CHO-K1 hM5, Fluo-8 calcium, ACh EC20 PAM; 0% = ACh EC20, 100% = ACh EC100; activation, % at 3 µM; 360,000 compounds, 0.3% hits; AID 624038;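 active means activation above the run cutoff, the mean activation of all test compounds plus 3 SD, cut at about 18% in these data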
# Target sequence (P08912 whole entry, looked up): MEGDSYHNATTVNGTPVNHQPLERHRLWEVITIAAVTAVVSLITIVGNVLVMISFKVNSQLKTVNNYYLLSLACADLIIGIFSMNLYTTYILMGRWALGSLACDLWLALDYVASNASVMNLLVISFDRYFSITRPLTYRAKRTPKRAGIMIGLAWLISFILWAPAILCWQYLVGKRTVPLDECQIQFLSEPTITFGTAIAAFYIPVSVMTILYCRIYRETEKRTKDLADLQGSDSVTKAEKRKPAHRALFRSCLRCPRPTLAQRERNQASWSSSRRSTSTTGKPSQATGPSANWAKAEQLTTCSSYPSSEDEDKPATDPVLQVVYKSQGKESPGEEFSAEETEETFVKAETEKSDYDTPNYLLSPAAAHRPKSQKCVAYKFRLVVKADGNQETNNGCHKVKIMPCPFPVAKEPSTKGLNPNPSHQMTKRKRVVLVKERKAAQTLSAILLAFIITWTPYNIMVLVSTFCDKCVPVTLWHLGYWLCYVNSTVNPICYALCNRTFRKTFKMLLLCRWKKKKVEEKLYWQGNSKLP
#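 system = human M5 receptor in CHO-K1 cells | compound = one concentration, 3 µM final (nominal) | schedule = Post-acetylcholine fluorescence recording 140 s | signal = Fluo-8 calcium dye fluorescence, kinetic read | benchmarks = low control EC20 acetylcholine (0%), high control EC100 acetylcholine (100%) | repeats = singlicate, one well per test compound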
# M5 ag: CHRM5 agonism in calcium assay | CHO-K1 hM5 cells, Fluo-8 calcium fluorescence; 0% DMSO wells, 100% maximal acetylcholine response | 360,000 compounds, 0.19% hits | activation, % at 3 µM | P08912;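 active means activation above the run's mean over test compounds plus 3 SD, cut at about 23% in these data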;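 further: signal is peak over basal fluorescence ratio across the kinetic read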
# CHO-K1 Ca ag: nonselective activator or artifact in parental CHO-K1 cells. Fluo-8 calcium fluorescence; scaled to maximal ATP response, vehicle zero. activation, % at 3 µM. 360,000 compounds, 0.48% hits. AID 602248; in the data active means activation above about 15%;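 further: untransfected CHO-K1 host cells lacking M1 receptor as counterscreen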
# M1 PAM parental: M1 PAM counterscreen hit in parental CHO-K1 cells | AID 602247 | 360,000 compounds, 0.02% hits | ATP EC20, Fluo-8 calcium fluorescence; 0% at ATP EC20, 100% at ATP max | activation, % at 3 µM;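 active means activation above the run cutoff, the mean activation of all test compounds plus 3 SD, cut at about 40% in these data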;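 further: peak over basal fluorescence ratio in a 140 s read after ATP addition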
# CHRM5 antagonist: antagonists of human muscarinic M5 receptor (CHRM5). P08912. CHO-hM5 cells, Fluo-8 calcium fluorescence, ACh EC80. inhibition, % at 3 µM. 360,000 compounds, 0.59% hits;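 active means inhibition above a per-plate cutoff, the mean of that plate's test compounds plus 3 SD, cut at about 27% in these data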;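 further: 0% = acetylcholine EC80 with DMSO and 100% = DMSO without agonist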
# CHO-K1 Ca antag: counter-screen for M1 antagonists: effect in parental CHO-K1 cells; inhibition, % at 3 µM; ATP-induced calcium, Fluo-8 fluorescence; 360,000 compounds, 0.6% hits;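 active means inhibition above a per-plate cutoff, the plate's mean sample inhibition plus 3 SD, cut at about 24% in these data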;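 further: 0% = DMSO plus EC80 ATP and 100% = DMSO alone without ATP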
# * hit, by the source's call.
SMILES,M5 PAM,M5 ag,CHO-K1 Ca ag,M1 PAM parental,CHRM5 antagonist,CHO-K1 Ca antag
CC(=O)NS(=O)(=O)c1ccc(NC(=O)c2ccccn2)cc1,-2.1,-1.0,2.2,7.6,4.6,-11.1
COC(=O)c1ccc2nc(NC(=O)C(C)(C)C)sc2c1,-5.8,-2.8,16.8*,7.1,3.6,8.0
CCc1nc(CN2CCCC(C(=O)c3ccc4c5c(cccc35)CC4)C2)c(C)[nH]1 (stereo unspecified),-2.6,-7.5,-0.4,-8.7,6.8,25.2*
CCOc1ccc(CN(C)CC(=O)Nc2ccc(N3CCOCC3)cc2)cc1OC,4.7,-0.7,15.9*,16.7,-14.7,0.5
Cc1cc(N2C(=O)c3ccc(C(=O)Nc4ccccc4O)cc3C2=O)no1,-4.6,-5.3,0.2,7.1,27.6*,-6.3
O=C(Nc1cccc(NC(=O)c2nccc3ccccc23)c1)c1ccco1,-5.4,3.2,3.0,4.5,-4.7,-8.2
Cc1noc(C)c1CN(C(=S)NC1CC2CCC1C2)c1ccccc1 (stereo unspecified),22.6*,-6.6,-0.8,-10.4,-5.4,7.5
N#C/C(=C/c1ccc(N2CCOCC2)o1)C(=O)Nc1ccccc1,-20.8,42.6*,61.4*,-3.0,27.3*,20.2
CCCCNC(=O)C1(C)CCN1C(=O)c1cc(OC)ccc1Br (stereo unspecified),-1.8,0.5,0.3,0.5,-1.8,-0.9
CCN(c1ccccc1)S(=O)(=O)c1ccc(C(=O)N2CC(C)CC(C)C2)cc1 (stereo unspecified),-4.5,0.1,0.9,-17.7,8.7,12.6
S=C(NCc1cccnc1)Nc1cc(Cl)cc(Cl)c1,-22.4,1.7,9.1,-0.9,30.4*,9.2
COc1ccc(C(CNC(=O)c2cccc(S(=O)(=O)N3CCOCC3)c2)N2CCOCC2)cc1 (stereo unspecified),-3.4,-7.6,0.6,-0.9,19.7,1.3
Cc1ccc(S(=O)(=O)n2cnc(C)c2)cc1,19.7*,14.2,-0.1,1.9,-17.4,-4.3
O=C1Nc2c(ccc(Cl)c2Cl)C(=O)C1(F)c1ccccc1 (stereo unspecified),-3.4,-2.7,2.7,16.9,10.8,-1.0
CN(C)Cc1ccccc1Cc1ccccc1,-4.7,-6.5,0.0,1.9,7.9,-5.3
Cc1ccc(CNC(=O)[C@H](C)NC(=O)C2CCN(C(=O)[C@@H](N)CC(C)C)CC2)cc1,1.7,1.0,0.1,3.0,1.9,-8.5
COc1ccc(CN(CCC(C)C)S(=O)(=O)c2ccccc2Br)cc1,-1.6,-1.4,0.6,-5.8,1.2,11.4
COc1ccc(NC(=O)COc2ccccc2C(=O)NCC(c2ccccc2)N(C)C)cc1Cl (stereo unspecified),-19.1,-6.0,3.4,-6.6,56.6*,-3.2
OCCC1CN(Cc2cnc(-c3ccc(Cl)cc3)nc2)CCN1C1CCCCC1 (stereo unspecified),-13.9,-9.3,1.6,10.4,29.9*,4.0
Cc1csc2c(=O)sc(NC(=O)c3ccc(F)cc3Cl)nc12,4.7,0.3,3.4,5.5,2.6,-0.3
CCOc1ccc(/C=C/C(=O)c2ccccc2)cc1,-1.6,-2.7,-0.1,7.0,-0.8,-22.4
Cc1ccc(NC(=O)C2CCN(S(=O)(=O)c3ccc(N4CCCC4=O)cc3)CC2)cc1Cl,-15.0,1.6,15.6*,-9.9,49.5*,31.6*
O=C(COC(=O)CSc1ccc(F)cc1)NC1CC1,-3.1,0.9,0.3,1.0,-2.8,-9.2
CC(=O)Nc1cccc(C(=O)OCC(=O)NC2CCCCCCC2)c1,-23.9,6.6,15.1*,-10.3,13.5,-13.8
CCN(CC)C(=O)c1oc2ccc(S(=O)(=O)N3CC(C)CC(C)C3)cc2c1C (stereo unspecified),-12.3,-1.8,9.8,-23.7,30.1*,20.2
Cc1cc(C(=O)NCc2ccc3c(c2)OCO3)ccc1[N+](=O)[O-],-6.5,0.0,22.5*,8.1,11.8,-12.3
Cc1nn(Cc2ccc(Cl)c(Cl)c2)c(C)c1NC(=O)c1cn(-c2ccccc2)nc1-c1ccccc1,24.6*,-2.2,-0.1,-3.2,4.0,2.1
CC(CCc1ccccc1)NC(=O)COC(=O)c1ccccc1O (stereo unspecified),-4.9,-1.1,15.8*,14.9,8.4,-8.6
O=c1ccc2ccc(Oc3ccc(Cl)cc3[N+](=O)[O-])cc2o1,2.0,-4.4,-0.1,6.9,13.2,-5.2
